Calls of active or inactive are those of the source. No cut-off for these calls is given here.

In assay [1] the target is Cytochrome c (Bos taurus) (UniProt P62894). Nature of the assay: Induction of chemical modification in bovine heart cytochrome c in phosphate buffer assessed as appearance of new peak at 413 nm at 2 mM at pH 7.4 after overnight incubation by UV-vis spectrophotometry. Put shortly:
(§1)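 Cytochrome c (50 µM) incubated overnight at 37 °C, pH 7.4, with 2 mM BAMF or 2 mM aspirin in phosphate buffer. UV–vis spectra recorded about 350–600 nm (Soret and Q-band region) and compared with native protein.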

Assay [2] has the same target. Nature of the assay: Induction of chemical modification in bovine heart cytochrome c in phosphate buffer assessed as adduct formation at heme center at 2 mM at pH 7.4 after 1 hr by UV-vis spectrophotometry. The procedure, abridged:
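Cytochrome c treated with 2 mM acetylating agent in phosphate buffer pH 7.4. Heme redox/reduction kinetics followed by absorbance at 550 nm over 1 h, with aspirin at 2 mM as the reference acetylating agent.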

The target of assay [3] is Lysozyme C (Gallus gallus) (UniProt P00698). Put plainly: Induction of chemical modification in chicken egg white lysozyme tertiary structure assessed as effect on adduct formation at 0.3 to 1.2 mM by circular dichroism analysis. (Circular dichroism is widely used to follow secondary structure.)
Assay [4] deals with Cytochrome c (Bos taurus) (UniProt P62894). Nature of the assay: Induction of chemical modification in bovine heart cytochrome c assessed as denaturation temperature at 0.6 mM by UV-vis spectrophotometry (Tm = 56.5 +/- 0.1 degC).
The target is the same in assay [5]. Put plainly: Induction of chemical modification in bovine heart cytochrome c in phosphate buffer assessed as disappearance of peak at 530 nm and appearance of new peaks at 522 and 551 nm at pH 7.4 after overnight incubation by UV-vis spectrophotometry. Put shortly: as §1
Assay [6] has the same target. Nature of the assay: Induction of chemical modification in bovine heart cytochrome c assessed as denaturation temperature at 1.2 mM by UV-vis spectrophotometry (Tm = 56.5 +/- 0.1 degC).
Assay [7] concerns the target Lysozyme C (Gallus gallus) (UniProt P00698). Put plainly: Induction of chemical modification in chicken egg white lysozyme assessed as exposure of hydrophobic core at 0.3 to 1.2 mM by ANS staining-based fluorescence assay. The procedure, abridged:
(§2)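 Proteins (50 µM) modified overnight at 37 °C with BAMF (0.3–1.2 mM) in 50 mM phosphate pH 7.4, then measured at 5 µM. ANS was used at 16-fold over protein. Excitation 360 nm, emission 400–600 nm, slits 10 nm, 3 mm quartz cell. Blanks subtracted, each spectrum at least three times.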

Assay [8] deals with Cytochrome c (Bos taurus) (UniProt P62894). Put plainly: Induction of chemical modification in bovine heart cytochrome c tertiary structure assessed as effect on adduct formation at 0.3 to 1.2 mM by circular dichroism analysis.
In assay [9] the target is Lysozyme C (Gallus gallus) (UniProt P00698). Nature of the assay: Induction of chemical modification in chicken egg white lysozyme assessed as effect on enzyme activity at 0.3 to 1.2 mM by UV-vis spectrophotometry. The procedure, abridged:
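Lysozyme (50 µM) modified overnight at 37 °C with 0.3, 0.6, 0.9 or 1.2 mM BAMF in 50 mM phosphate pH 7.4. Hydrolytic activity read turbidimetrically as the fall in A450 of a bacterial cell suspension over 1500 s. Specific activity plotted against BAMF concentration.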

In assay [10] the target is Cytochrome c (Bos taurus) (UniProt P62894). Nature of the assay: Induction of chemical modification in bovine heart cytochrome c assessed as denaturation temperature at 0.9 mM by UV-vis spectrophotometry (Tm = 56.5 +/- 0.1 degC).
Assay [11] has the same target. Put plainly: Induction of chemical modification in bovine heart cytochrome c assessed as change in negative peaks of at 282 nm and 289 nm of tyrosyl side chains at 0.3 to 1.2 mM by circular dichroism analysis.
Assay [12] has the same target. Nature of the assay: Induction of chemical modification in bovine heart cytochrome c assessed as exposure of hydrophobic core at 0.3 to 1.2 mM by ANS staining-based fluorescence assay. Put shortly:
as §2

Assay [13] has the same target. Nature of the assay: Induction of chemical modification in bovine heart cytochrome c assessed as denaturation temperature at 0.3 mM by UV-vis spectrophotometry (Tm = 56.5 +/- 0.1 degC).
For assay [14] the target is unchanged. Put plainly: Induction of chemical modification in bovine heart cytochrome c tertiary structure in phosphate buffer assessed as intact band at 695 nm at pH 7.4 after overnight incubation by UV-vis spectrophotometry. Put shortly:
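Cytochrome c modified overnight at 37 °C in 50 mM phosphate pH 7.4 with BAMF. UV–vis absorbance scanned 600–800 nm to monitor the 695 nm Met-80–heme ligand band, compared with native protein.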

Assay [15] shares this target. Nature of the assay: Induction of chemical modification in bovine heart cytochrome c in phosphate buffer assessed as appearance of new peak at 414 nm at 2 mM at pH 7.4 after overnight incubation by UV-vis spectrophotometry. Put shortly: as §1
Assay [16] shares this target. Nature of the assay: Induction of chemical modification in bovine heart cytochrome c assessed as additional peaks at 1.2 mM at pH 7.4 by ESI-MS spectroscopic technique.

Cytochrome c (Bos taurus), sequence (P62894 whole entry): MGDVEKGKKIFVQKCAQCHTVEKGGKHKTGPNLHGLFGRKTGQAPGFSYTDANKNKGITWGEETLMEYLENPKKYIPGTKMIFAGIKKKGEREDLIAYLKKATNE
Lysozyme C (Gallus gallus), sequence (P00698 whole entry): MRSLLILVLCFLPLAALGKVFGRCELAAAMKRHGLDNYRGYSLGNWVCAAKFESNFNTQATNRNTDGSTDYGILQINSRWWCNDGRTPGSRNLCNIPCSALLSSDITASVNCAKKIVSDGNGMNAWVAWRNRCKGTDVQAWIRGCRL

For `CC(=O)Oc1ccccc1C(=O)O`, the outcome in [1] was Active.

Regarding `CC(=O)OCc1ccc(COC(C)=O)o1`, the result in assay [2], in [5], in assay [15] and in assay [16] was Active. The outcome in assay [3], in [7], in [8], in [9], in assay [11] and in assay [12] was inactive. Also, in assay [14], the result was inactive. The Tm is 54.7 °C in assay [4], 53 °C in assay [6], 53.8 °C in assay [10] and 54.8 °C in assay [13].

By Tm is commonly meant the temperature at which the thermal transition is half complete.
